Measurements: ChEMBL document CHEMBL4014308, “Amphiphilic Tobramycin-Lysine Conjugates Sensitize Multidrug Resistant Gram-Negative Bacteria to Rifampicin and Minocycline” (J Med Chem, 2017)
In brackets after ≈: the same amount, converted by molar mass. Activity calls are given as the source filed them. The calls are words filed in the database; no cut-off is given here.

Assays:
Assay type in all cases: functional
Staphylococcus aureus [1] = experiment: Antibacterial activity against Staphylococcus aureus ATCC 29213 after 24 hrs by […] dilution method; conditions: ATCC 29213, 24 h
Staphylococcus aureus [2] = experiment: Antibacterial activity against methicillin resistant Staphylococcus aureus ATCC 33592 after 24 hrs by […] dilution method; conditions: ATCC 33592, 24 h
[3] = tested on: Staphylococcus epidermidis; experiment: Antibacterial activity against methicillin-susceptible Staphylococcus epidermidis isolate CANWARD-2008 81388 after 24 hrs by […] dilution method; conditions: isolate CANWARD-2008 81388, 24 h
[4] = tested on: Staphylococcus epidermidis; experiment: Antibacterial activity against methicillin-resistant Staphylococcus epidermidis isolate CAN-ICU 61589 after 24 hrs by […] dilution method; conditions: isolate CAN-ICU 61589, 24 h
Enterococcus faecalis = experiment: Antibacterial activity against Enterococcus faecalis ATCC 29212 after 24 hrs by […] dilution method; conditions: ATCC 29212, 24 h
Enterococcus faecium = experiment: Antibacterial activity against Enterococcus faecium ATCC 27270 after 24 hrs by […] dilution method; conditions: ATCC 27270, 24 h
Streptococcus pneumoniae = experiment: Antibacterial activity against Streptococcus pneumoniae ATCC 49619 after 24 hrs by […] dilution method; conditions: ATCC 49619, 24 h
Escherichia coli [5] = experiment: Antibacterial activity against Escherichia coli ATCC 25922 after 24 hrs by […] dilution method; conditions: ATCC 25922, 24 h
Escherichia coli [6] = experiment: Antibacterial activity against gentamicin-resistant Escherichia coli isolate CAN-ICU 61714 after 24 hrs by […] dilution method; conditions: isolate CAN-ICU 61714, 24 h
Escherichia coli [7] = experiment: Antibacterial activity against amikacin-resistant Escherichia coli isolate CAN-ICU 63074 after 24 hrs by […] dilution method; conditions: isolate CAN-ICU 63074, 24 h
Escherichia coli [8] = experiment: Antibacterial activity against gentamicin/tobramycin/ciprofloxacin-resistant Escherichia coli isolate CANWARD-2011 97615 harboring AAC3-2A after 24 hrs by […] dilution method; conditions: isolate CANWARD-2011 97615, 24 h
Pseudomonas aeruginosa [9] = experiment: Antibacterial activity against Pseudomonas aeruginosa ATCC 27853 after 24 hrs by […] dilution method; conditions: ATCC 27853, 24 h
Pseudomonas aeruginosa [10] = experiment: Antibacterial activity against gentamicin-resistant Pseudomonas aeruginosa isolate CAN-ICU 62308 after 24 hrs by […] dilution method; conditions: isolate CAN-ICU 62308, 24 h
Pseudomonas aeruginosa [11] = experiment: Antibacterial activity against gentamicin/tobramycin-resistant Pseudomonas aeruginosa isolate CANWARD-2011 96846 after 24 hrs by […] dilution method; conditions: isolate CANWARD-2011 96846, 24 h
[12] = tested on: Stenotrophomonas maltophilia; experiment: Antibacterial activity against Stenotrophomonas maltophilia isolate CAN-ICU 62584 after 24 hrs by […] dilution method; conditions: isolate CAN-ICU 62584, 24 h
Acinetobacter baumannii = experiment: Antibacterial activity against Acinetobacter baumannii isolate CAN-ICU 63169 after 24 hrs by […] dilution method; conditions: isolate CAN-ICU 63169, 24 h
Klebsiella pneumoniae = experiment: Antibacterial activity against Klebsiella pneumoniae ATCC 13883 after 24 hrs by […] dilution method; conditions: ATCC 13883, 24 h
Pseudomonas aeruginosa [13] = experiment: Antibacterial activity against Pseudomonas aeruginosa PAO1 after 18 hrs by microtiter dilution assay; conditions: PAO1, 18 h
How it was run: (§1)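 Broth microdilution following CLSI guidelines. An overnight culture was adjusted to 0.5 McFarland in saline, then diluted 1:50 in Mueller-Hinton broth. This inoculum was added in equal volume to 2-fold serial dilutions of agent in MHB and incubated 18 h at 37 °C. MIC was the lowest concentration with no visible growth.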

Pseudomonas aeruginosa [14] = experiment: Antibacterial activity against multidrug/extremely drug-resistant/colistin-susceptible Pseudomonas aeruginosa isolate 100036 after 18 hrs by microtiter dilution assay; conditions: isolate 100036, 18 h; how it was run: as §1
Pseudomonas aeruginosa [15] = experiment: Antibacterial activity against multidrug/extremely drug-resistant/colistin-susceptible Pseudomonas aeruginosa isolate 101885 after 18 hrs by microtiter dilution assay; conditions: isolate 101885, 18 h; how it was run: as §1
Pseudomonas aeruginosa [16] = experiment: Antibacterial activity against multidrug/extremely drug-resistant/colistin-susceptible Pseudomonas aeruginosa isolate P259-96918 after 18 hrs by microtiter dilution assay; conditions: isolate P259-96918, 18 h; how it was run: as §1
Pseudomonas aeruginosa [17] = experiment: Antibacterial activity against multidrug/extremely drug-resistant/colistin-susceptible Pseudomonas aeruginosa isolate P262-101856 after 18 hrs by microtiter dilution assay; conditions: isolate P262-101856, 18 h; how it was run: as §1
Pseudomonas aeruginosa [18] = experiment: Antibacterial activity against multidrug/extremely drug-resistant/colistin-susceptible Pseudomonas aeruginosa isolate P264-104354 after 18 hrs by microtiter dilution assay; conditions: isolate P264-104354, 18 h; how it was run: as §1
Pseudomonas aeruginosa [19] = experiment: Antibacterial activity against multidrug/extremely drug-resistant/colistin-resistant Pseudomonas aeruginosa isolate 91433 after 18 hrs by microtiter dilution assay; conditions: isolate 91433, 18 h; how it was run: as §1
Pseudomonas aeruginosa [20] = experiment: Antibacterial activity against multidrug/extremely drug-resistant/colistin-resistant Pseudomonas aeruginosa isolate 101243 after 18 hrs by microtiter dilution assay; conditions: isolate 101243, 18 h; how it was run: as §1
Pseudomonas aeruginosa [21] = experiment: Synergistic antibacterial activity against Pseudomonas aeruginosa PAO1 after 18 hrs in presence of minocycline by checkerboard assay
How it was run: (§2)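 Checkerboard in MHB: antibiotic diluted along one axis and adjuvant along the other (10 × 7 matrix). Inoculum was a 1:50 dilution in MHB of a 0.5 McFarland saline suspension; incubated 18 h at 37 °C. Each FIC = concentration in the no-growth well divided by the MIC alone; FIC index = sum of both FICs. ≤0.5 synergy, 0.5–4 no interaction, ≥4 antagonism.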

Pseudomonas aeruginosa [22] = experiment: Synergistic antibacterial activity against Pseudomonas aeruginosa PAO1 after 18 hrs in presence of rifampicin by checkerboard assay; how it was run: as §2
Pseudomonas aeruginosa [23] = experiment: Antibacterial activity against Pseudomonas aeruginosa PAO1 assessed as ratio of MIC after 25 serial passages to MIC before 25 serial passages by microtiter dilution assay
How it was run: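 Sequential passaging of wild-type PAO1 with single drugs or drug combinations. MIC was tested in MHB for 18 h. Cells from the well at half the MIC were adjusted to 0.5 McFarland in saline, diluted 1:50 in fresh MHB and used for the next MIC test. This was repeated for 25 passages, and the fold change in MIC was plotted against passage number.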

Pseudomonas aeruginosa [24] = experiment: Induction of cytoplasmic membrane depolarization in Pseudomonas aeruginosa PAO1 up to 1200 secs by diSC3-5 staining based fluorescence assay
How it was run: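 Mid-log PAO1 washed in 5 mM HEPES pH 7.4 with 20 mM glucose and resuspended to OD600 0.05. Cells were loaded with 0.2 mM EDTA and 0.4 µM diSC3-5 for 2 h at 37 °C in the dark, then equilibrated with 100 mM KCl for 30 min. Agent was added and fluorescence followed at 622/670 nm; agents tested at 32 µg/mL.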

NC[C@H]1O[C@H](O[C@H]2[C@H](O)[C@@H](O[C@H]3O[C@H](CO)[C@@H](O)[C@H](N)[C@H]3O)[C@H](N)C[C@@H]2N)[C@H](N)C[C@@H]1O [TOBRAMYCIN]
MIC (Staphylococcus aureus [1]): ≤ 0.25 µg/mL
MIC (Staphylococcus aureus [2]): ≤ 0.25 µg/mL
MIC [3]: ≤ 0.25 µg/mL
MIC [4]: 1 µg/mL (≈ 2.14 µM)
MIC (Enterococcus faecalis): 8 µg/mL (≈ 17.1 µM)
MIC (Enterococcus faecium): 8 µg/mL (≈ 17.1 µM)
MIC (Streptococcus pneumoniae): 2 µg/mL (≈ 4.28 µM)
MIC (Escherichia coli [5]): 0.5 µg/mL (≈ 1.07 µM)
MIC (Escherichia coli [6]): 8 µg/mL (≈ 17.1 µM)
MIC (Escherichia coli [7]): 8 µg/mL (≈ 17.1 µM)
MIC (Escherichia coli [8]): 128 µg/mL (≈ 274 µM)
MIC (Pseudomonas aeruginosa [9]): 0.5 µg/mL (≈ 1.07 µM)
MIC (Pseudomonas aeruginosa [10]): 16 µg/mL (≈ 34.2 µM)
MIC (Pseudomonas aeruginosa [11]): 256 µg/mL (≈ 548 µM)
MIC [12]: > 512 µg/mL
MIC (Acinetobacter baumannii): 32 µg/mL (≈ 68.4 µM)
MIC (Klebsiella pneumoniae): ≤ 0.25 µg/mL
MIC (Pseudomonas aeruginosa [13]): 0.25 µg/mL (≈ 0.535 µM)
MIC (Pseudomonas aeruginosa [14]): 64 µg/mL (≈ 137 µM)
MIC (Pseudomonas aeruginosa [15]): 0.25 µg/mL (≈ 0.535 µM)
MIC (Pseudomonas aeruginosa [16]): 128 µg/mL (≈ 274 µM)
MIC (Pseudomonas aeruginosa [17]): 512 µg/mL (≈ 1100 µM)
MIC (Pseudomonas aeruginosa [18]): 128 µg/mL (≈ 274 µM)
MIC (Pseudomonas aeruginosa [19]): 8 µg/mL (≈ 17.1 µM)
MIC (Pseudomonas aeruginosa [20]): 256 µg/mL (≈ 548 µM)
Activity (Pseudomonas aeruginosa [21]): inactive
Activity (Pseudomonas aeruginosa [22]): inactive
Ratio (Pseudomonas aeruginosa [23]): 256
Activity (Pseudomonas aeruginosa [24]): Dose-dependent effect
